Measured values as given in ChEMBL document CHEMBL2311431, “Synthesis and biological evaluation of some 5-arylidene-2-(1,3-thiazol-2-ylimino)-1,3-thiazolidin-4-ones as dual anti-inflammatory/antimicrobial agents” (Bioorg Med Chem, 2013).
Values after ≈ are worked out from the molar mass of the structure shown. Active and inactive are the calls of the source. No cut-off for these calls is given here.

Legend:
Aspergillus fumigatus [1] = assay: Antifungal activity against Aspergillus fumigatus after 72 hrs by serial dilution technique; format: functional
How it was run: (§1)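 Serial dilution in malt broth; compounds from 1 mg/ml stocks in 5% DMSO; 72 h at 28 °C. MIC is the lowest concentration with no visible growth under a binocular microscope. Run in duplicate, repeated three times.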

Talaromyces funiculosus [2] = assay: Antifungal activity against Penicillium funiculosum ATCC 36839 after 72 hrs by serial dilution technique; format: functional; conditions: ATCC 36839, 72 h; how it was run: as §1
Trichoderma viride [3] = assay: Fungicidal activity against Trichoderma viride IAM 5061 after 72 hrs by serial subcultivation method; format: functional; conditions: IAM 5061, 72 h
Aspergillus niger [4] = assay: Fungicidal activity against Aspergillus niger ATCC 6275 after 72 hrs by serial subcultivation method; format: functional; conditions: ATCC 6275, 72 h
Trichoderma viride [5] = assay: Antifungal activity against Trichoderma viride IAM 5061 after 72 hrs by serial dilution technique; format: functional; conditions: IAM 5061, 72 h; how it was run: as §1
Talaromyces funiculosus [6] = assay: Fungicidal activity against Penicillium funiculosum ATCC 36839 after 72 hrs by serial subcultivation method; format: functional; conditions: ATCC 36839, 72 h
Aspergillus fumigatus [7] = assay: Fungicidal activity against Aspergillus fumigatus after 72 hrs by serial subcultivation method; format: functional
Penicillium ochrochloron [8] = assay: Antifungal activity against Penicillium ochrochloron ATCC 9112 after 72 hrs by serial dilution technique; format: functional; conditions: ATCC 9112, 72 h; how it was run: as §1
Penicillium ochrochloron [9] = assay: Fungicidal activity against Penicillium ochrochloron ATCC 9112 after 72 hrs by serial subcultivation method; format: functional; conditions: ATCC 9112, 72 h
Aspergillus niger [10] = assay: Antifungal activity against Aspergillus niger ATCC 6275 after 72 hrs by serial dilution technique; format: functional; conditions: ATCC 6275, 72 h; how it was run: as §1
Aspergillus flavus [11] = assay: Fungicidal activity against Aspergillus flavus ATCC 9643 after 72 hrs by serial subcultivation method; format: functional; conditions: ATCC 9643, 72 h
Aspergillus flavus [12] = assay: Antifungal activity against Aspergillus flavus ATCC 9643 after 72 hrs by serial dilution technique; format: functional; conditions: ATCC 9643, 72 h; how it was run: as §1
[13] = biological target: T1, Prostaglandin G/H synthase 1 (Ovis aries) (UniProt P05979); assay: Inhibition of ovine COX1 assessed as inhibition of PGF2a production by enzyme immunoassay; parameters: concentration or dose not given beside the values
T1 sequence (whole entry): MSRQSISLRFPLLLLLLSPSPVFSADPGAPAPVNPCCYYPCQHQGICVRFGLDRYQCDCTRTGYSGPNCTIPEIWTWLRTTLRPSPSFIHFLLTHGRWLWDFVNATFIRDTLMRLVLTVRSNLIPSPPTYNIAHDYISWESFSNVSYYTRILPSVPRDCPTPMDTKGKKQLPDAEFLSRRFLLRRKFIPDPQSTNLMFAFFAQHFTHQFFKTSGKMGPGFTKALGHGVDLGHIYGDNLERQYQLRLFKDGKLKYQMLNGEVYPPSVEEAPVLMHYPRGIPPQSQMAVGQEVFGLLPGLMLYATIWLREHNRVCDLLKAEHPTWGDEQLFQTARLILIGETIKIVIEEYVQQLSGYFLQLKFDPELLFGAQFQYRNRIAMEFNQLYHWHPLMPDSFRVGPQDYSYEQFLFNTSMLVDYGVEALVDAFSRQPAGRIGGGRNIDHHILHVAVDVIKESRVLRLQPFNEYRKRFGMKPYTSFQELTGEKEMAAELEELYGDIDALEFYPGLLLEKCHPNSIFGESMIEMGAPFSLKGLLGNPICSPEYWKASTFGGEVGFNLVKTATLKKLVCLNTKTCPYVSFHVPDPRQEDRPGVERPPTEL
How it was run: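 Ovine COX-1 from a commercial screening kit, tested with 0.1 µM arachidonic acid, which is below the saturating level. COX-derived PGH2 is reduced by SnCl2 to PGF2a, quantified by enzyme immunoassay with a broad prostaglandin antibody. At least triplicate.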

Mus musculus = assay: Antiinflammatory activity in AKR mouse assessed as inhibition of carrageenan-induced paw edema at 0.01 mmol/kg, ip measured after 3.5 hrs of carrageenan-challenge; format: functional
How it was run: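 AKR mice of both sexes (pregnant females excluded), 6-10 per group, fasted during the experiment. Edema induced by intradermal 0.05 mL of 2% carrageenin into the right hind paw. Compound given at 0.01 mmol/kg ip, suspended in water with Tween-80, at the same time as carrageenin.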

[14] = Inhibition of soybean lipoxygenase assessed as inhibition of sodium linolate conversion to 13-hydroperoxylinoleic acid after 4 mins by spectrophotometry; parameters: species or system Glycine max; conditions: read-out: IC50
Listeria monocytogenes [15] = assay: Bactericidal activity against Listeria monocytogenes NCTC 7973 after 72 hrs by serial subcultivation method; format: functional; conditions: NCTC 7973, 72 h
Micrococcus flavus [16] = assay: Antibacterial activity against Micrococcus flavus ATCC 10240 after 24 hr by microdilution test; format: functional; conditions: ATCC 10240, 24 h
How it was run: (§2)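 Broth microdilution in LB medium, about 1.0×10^4 cfu per well; compounds from 1 mg/ml stocks in 5% DMSO. Incubated 24 h. MIC is the lowest concentration with no visible growth under a binocular microscope. Run in duplicate, repeated three times.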

Escherichia coli [17] = assay: Bactericidal activity against Escherichia coli ATCC 35210 after 72 hrs by serial subcultivation method; format: functional; conditions: ATCC 35210, 72 h
Pseudomonas aeruginosa [18] = assay: Bactericidal activity against Pseudomonas aeruginosa ATCC 27853 after 72 hrs by serial subcultivation method; format: functional; conditions: ATCC 27853, 72 h
Pseudomonas aeruginosa [19] = assay: Antibacterial activity against Pseudomonas aeruginosa ATCC 27853 after 24 hr by microdilution test; format: functional; conditions: ATCC 27853, 24 h; how it was run: as §2
Staphylococcus aureus [20] = assay: Bactericidal activity against Staphylococcus aureus ATCC 6538 after 72 hrs by serial subcultivation method; format: functional; conditions: ATCC 6538, 72 h
Micrococcus flavus [21] = assay: Bactericidal activity against Micrococcus flavus ATCC 10240 after 72 hrs by serial subcultivation method; format: functional; conditions: ATCC 10240, 72 h
Staphylococcus aureus [22] = assay: Antibacterial activity against Staphylococcus aureus ATCC 6538 after 24 hr by microdilution test; format: functional; conditions: ATCC 6538, 24 h; how it was run: as §2
Escherichia coli [23] = assay: Antibacterial activity against Escherichia coli ATCC 35210 after 24 hr by microdilution test; format: functional; conditions: ATCC 35210, 24 h; how it was run: as §2
Bacillus cereus [24] = assay: Bactericidal activity against Bacillus cereus clinical isolate after 72 hrs by serial subcultivation method; format: functional
Listeria monocytogenes [25] = assay: Antibacterial activity against Listeria monocytogenes NCTC 7973 after 24 hr by microdilution test; format: functional; conditions: NCTC 7973, 24 h; how it was run: as §2
Bacillus cereus [26] = assay: Antibacterial activity against Bacillus cereus clinical isolate after 24 hr by microdilution test; format: functional; how it was run: as §2

CC(=O)N1CCN(c2ccc(OCC3COC(Cn4ccnc4)(c4ccc(Cl)cc4Cl)O3)cc2)CC1 (centres undefined) [KETOCONAZOLE]
MIC (Aspergillus fumigatus [1]): 380 µM (≈ 202 µg/mL) | MIC (Talaromyces funiculosus [2]): 380 µM (≈ 202 µg/mL) | MFC (Trichoderma viride [3]): 5700 µM (≈ 3030 µg/mL) | MFC (Aspergillus niger [4]): 950 µM (≈ 505 µg/mL) | MIC (Trichoderma viride [5]): 4750 µM (≈ 2520 µg/mL) | MFC (Talaromyces funiculosus [6]): 950 µM (≈ 505 µg/mL) | MFC (Aspergillus fumigatus [7]): 950 µM (≈ 505 µg/mL) | MIC (Penicillium ochrochloron [8]): 3800 µM (≈ 2020 µg/mL) | MFC (Penicillium ochrochloron [9]): 3800 µM (≈ 2020 µg/mL) | MIC (Aspergillus niger [10]): 380 µM (≈ 202 µg/mL) | MFC (Aspergillus flavus [11]): 3800 µM (≈ 2020 µg/mL) | MIC (Aspergillus flavus [12]): 2850 µM (≈ 1510 µg/mL)

CC(Cc1ccc(O)c(O)c1)C(C)Cc1ccc(O)c(O)c1 (centres undefined) [NORDIHYDROGUAIARETIC ACID]
inhibition [13]: inactive | inhibition (Mus musculus): inactive | IC50 [14]: 32 µM

O=C1N/C(=N\c2nc(-c3ccccc3)cs2)S/C1=C\c1ccccc1Cl
MIC (Aspergillus fumigatus [1]): 17.6 µM (≈ 7 µg/mL) | MBC (Listeria monocytogenes [15]): 25 µM (≈ 9.95 µg/mL) | MIC (Micrococcus flavus [16]): 25 µM (≈ 9.95 µg/mL) | MIC (Talaromyces funiculosus [2]): 17.6 µM (≈ 7 µg/mL) | MBC (Escherichia coli [17]): 100 µM (≈ 39.8 µg/mL) | MFC (Trichoderma viride [3]): 23.4 µM (≈ 9.31 µg/mL) | MBC (Pseudomonas aeruginosa [18]): 100 µM (≈ 39.8 µg/mL) | MIC (Pseudomonas aeruginosa [19]): 50 µM (≈ 19.9 µg/mL) | MBC (Staphylococcus aureus [20]): 100 µM (≈ 39.8 µg/mL) | MFC (Aspergillus niger [4]): 23.4 µM (≈ 9.31 µg/mL) | MIC (Trichoderma viride [5]): 11.7 µM (≈ 4.66 µg/mL) | MBC (Micrococcus flavus [21]): 25 µM (≈ 9.95 µg/mL) | MIC (Staphylococcus aureus [22]): 50 µM (≈ 19.9 µg/mL) | MFC (Talaromyces funiculosus [6]): 23.4 µM (≈ 9.31 µg/mL) | MFC (Aspergillus fumigatus [7]): 23.4 µM (≈ 9.31 µg/mL) | MIC (Escherichia coli [23]): 50 µM (≈ 19.9 µg/mL) | MBC (Bacillus cereus [24]): 25 µM (≈ 9.95 µg/mL) | MIC (Penicillium ochrochloron [8]): 11.7 µM (≈ 4.66 µg/mL) | MFC (Penicillium ochrochloron [9]): 23.4 µM (≈ 9.31 µg/mL) | MIC (Aspergillus niger [10]): 17.6 µM (≈ 7 µg/mL) | MFC (Aspergillus flavus [11]): 23.4 µM (≈ 9.31 µg/mL) | MIC (Aspergillus flavus [12]): 17.6 µM (≈ 7 µg/mL) | MIC (Listeria monocytogenes [25]): 25 µM (≈ 9.95 µg/mL) | MIC (Bacillus cereus [26]): 25 µM (≈ 9.95 µg/mL)
